Experiments:
[1] = Selectivity index, ratio of CC50 for human Huh7.5 cells to EC50 for HCV genotype 1b infected in human Huh7/Rep-Feo1b replicon cells; parameters: species or system Huh-7
[2] = test system: Hepatitis C virus; assay: Antiviral activity against HCV genotype 2a infected in human Huh7.5-FGR-JC1-Rluc2A replicon cells assessed as inhibition of viral RNA replication at 50 uM measured after 48 hrs by luciferase reporter gene assay relative to control; assay type: functional, Hepacivirus hominis; details: Huh-7, 48 h
Procedure, shortened: (§1)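 Replicon cells (gt1b firefly luciferase; gt2a Renilla luciferase) in DMEM/10% FBS with G418, ~1 × 10^4 cells/well, dosed 12 h after seeding with 50 µM compound or DMSO (1% final) for 48 h at 37 °C. Cells were PBS-washed and luciferase read; % inhibition was taken versus DMSO-treated cells, mean±SD, n=3.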

[3] = Cytotoxicity against human Huh7.5 cells measured after 48 hrs by MTS assay; assay type: toxicity, cell-based, Huh-7; details: for CC50 at 48 h: Huh7.5 cells; for Activity: huh-7, 48 h
Procedure, shortened: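 Parental Huh7.5 cells were treated 12 h after seeding with 8-10 dilutions of compound or DMSO (1% final) for 48 h at 37 °C. Viability was read by MTS bioreduction to formazan. CC50 is the concentration halving the MTS signal, mean ± SD of three independent experiments.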

[4] = test system: Hepatitis C virus; assay: Antiviral activity against HCV genotype 1b infected in human Huh7/Rep-Feo1b replicon cells assessed as inhibition of viral RNA replication measured after 48 hrs by luciferase reporter gene assay; assay type: functional, cell-based, Hepacivirus hominis; details: Huh-7, 48 h
Procedure, shortened: (§2)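 EC50 from concentration-response in replicon cells (gt1b firefly, gt2a Renilla luciferase reporter) maintained with G418. Compound added 12 h post-seeding (~1 × 10^4 cells/well), 48 h exposure, DMSO 1% final. Luciferase was compared with DMSO controls; the value is the mean ± SD of three independent 8-12 point quarter-log dilution series, calculated with CalcuSyn.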

[5] = Selectivity index, ratio of CC50 for human Huh7.5 cells to EC50 for HCV genotype 2a infected in human Huh7.5-FGR-JC1-Rluc2A replicon cells; parameters: species or system Huh-7
[6] = test system: Hepatitis C virus; assay: Antiviral activity against HCV genotype 2a infected in human Huh7.5-FGR-JC1-Rluc2A replicon cells assessed as inhibition of viral RNA replication incubated for 48 hrs by luciferase reporter gene assay; assay type: functional, cell-based, Hepacivirus hominis; details: Huh-7, 48 h; procedure, shortened: as §2
[7] = test system: Hepatitis C virus; assay: Antiviral activity against HCV genotype 1b infected in human Huh7/Rep-Feo1b replicon cells assessed as inhibition of viral RNA replication at 50 uM measured after 48 hrs by luciferase reporter gene assay relative to control; assay type: functional, Hepacivirus hominis; details: Huh-7, 48 h; procedure, shortened: as §1

| SMILES | EC50 [4] [µM] | EC50 [6] [µM] | Ratio CC50/EC50 [1] | inhibition at 50 µM [2] [%] | CC50 at 48 h [3] [µM] | Ratio CC50/EC50 [5] | inhibition at 50 µM [7] [%] | Activity [3] [%] |
| --- | --- | --- | --- | --- | --- | --- | --- | --- |
| Cc1ccc(S(=O)(=O)N2[C@H](C(=O)N3CCOCC3)C[C@@H]3C(=O)CCCC[C@@H]32)cc1 (racemic) | – | – | – | 12 | > 200 | – | 19 | – |
| Cc1ccc(S(=O)(=O)N2[C@H]3CCCCC(=O)[C@@]3(C)C[C@H]2C(=O)O)cc1 (racemic) | – | – | – | 33 | > 200 | – | 41 | – |
| CCOC(=O)[C@H](C)N1CC[C@H]2C(=O)CCCC[C@@H]21 | – | – | – | 83 | – | – | – | – |
| CCOC(=O)[C@@H]1C[C@@H]2C(=O)CCCC[C@@H]2N1S(=O)(=O)c1ccnn1C (racemic) | – | – | – | 17 | > 200 | – | – | – |
| O=C1CCCC[C@@H]2[C@@H](N1)[C@H](c1cccc(F)c1)CN2Cc1ccccc1 (racemic) | – | – | – | 80 | – | – | 49 | – |
| Cl.Cl.Fc1cccc([C@@H]2CN(Cc3ccccc3)[C@@H]3CCCCCN[C@H]32)c1 (racemic) | – | – | – | 61 | < 50 | – | 98 | 11 |
| Cc1ccc(S(=O)(=O)N2[C@H](C(N)=O)C[C@@H]3C(=O)CCCC[C@@H]32)cc1 (racemic) | – | – | – | 38 | > 200 | – | – | – |
| COc1cccc([C@@H]2CN(Cc3ccccc3)[C@@H]3CCCCC(=O)N[C@H]32)c1 (racemic) | – | – | – | 54 | – | – | 59 | – |
| CC(C)(C)OC(=O)N1CC[C@@H]2NC[C@H](c3ccccc3)[C@H]2C(=O)C1.Cl (racemic) | – | – | – | 47 | > 150 | – | 48 | 97 |
| Cc1ccc(S(=O)(=O)N2[C@H](C(=O)O)C[C@@H]3C(=O)CCCC[C@@H]32)cc1 (racemic) | – | – | – | 42 | > 200 | – | 14 | – |
| CCOC(=O)[C@@H](C)N1CC[C@H]2C(=O)CCCC[C@@H]21 | – | – | – | 38 | > 100 | – | 24 | 88 |
| CCNC(=O)[C@@H]1C[C@@H]2C(=O)CCCC[C@@H]2N1S(=O)(=O)c1ccc(C)cc1 (racemic) | – | – | – | 39 | > 200 | – | 15 | – |
| O=C(O)[C@@H]1C[C@H]2[C@@H](O)CCC[C@H]2N1 (racemic) | – | – | – | 12 | – | – | – | – |
| CCOC(=O)[C@@H]1C[C@@H]2[C@@H](CCC[C@@H]2O)N1S(=O)(=O)c1ccc(C)cc1 (racemic) | – | – | – | 45 | > 150 | – | 38 | 93 |
| O=C1CCCC[C@@H]2[C@H]1[C@@H](c1ccccc1)CN2Cc1ccccc1 (racemic) | – | – | – | 4 | – | – | 38 | – |
| CCOC(=O)[C@@H]1C[C@@H]2/C(=N/OCc3ccccc3)CCCC[C@@H]2N1S(=O)(=O)c1ccc(C)cc1 (racemic) | – | – | – | 30 | > 200 | – | – | – |

Now from value to molecule, other results behind:

| EC50 [4] [µM] | EC50 [6] [µM] | SMILES | Ratio CC50/EC50 [1] | inhibition at 50 µM [2] [%] | CC50 at 48 h [3] [µM] | Ratio CC50/EC50 [5] | inhibition at 50 µM [7] [%] | Activity [3] [%] |
| --- | --- | --- | --- | --- | --- | --- | --- | --- |
| 59.4 | 8.7 | CCOC(=O)[C@@H]1C[C@@H]2C(=O)CCCC[C@H]2N1S(=O)(=O)c1ccc(C)cc1 (racemic) | 3.4 | 91 | > 200 | 22.9 | 51 | – |
| 7.5 | 5.6 | O=C1CCCC[C@@H]2[C@H](C[C@H](Cc3ccccc3)N2Cc2ccccc2)N1 (racemic) | >6.6 | 99 | > 50 | >8.8 | 82 | 61 |
| 24.1 | 12.4 | O=C1CCCC[C@H]2[C@H](N1)[C@@H](c1ccccc1)CN2Cc1ccccc1 (racemic) | >8.3 | 59 | > 200 | >16.1 | 80 | 98 |
| 11.6 | 8.2 | CCOC(=O)[C@@H]1C[C@@H]2NC(=O)CCCC[C@@H]2N1S(=O)(=O)c1ccc(C)cc1 (racemic) | 12.4 | 71 | 143 | 17.4 | 66 | 92 |
| 28.1 | – | Cc1ccc(S(=O)(=O)N2[C@H](C(=O)NCCc3ccccc3)C[C@@H]3C(=O)CCCC[C@@H]32)cc1 (racemic) | 5.4 | 48 | 153 | – | 66 | – |
| 49.1 | 14.2 | CCOC(=O)[C@@H]1C[C@]2(C)C(=O)CCCC[C@@H]2N1S(=O)(=O)c1ccc(C)cc1 (racemic) | 4.1 | 76 | > 200 | 14.1 | 50 | – |
| 7.1 | 6.1 | CCOC(=O)[C@H]1C[C@H]2C(=O)CCCC[C@H]2N1S(=O)(=O)c1ccc(C)cc1 (racemic) | >28.2 | 84 | > 200 | >32.8 | 89 | 77 |
| – | 26.3 | Cc1ccc(S(=O)(=O)N2[C@H](C(=O)O)C[C@@H]3/C(=N/Nc4ccccc4)CCCC[C@@H]32)cc1 (racemic) | – | 81 | > 200 | >7.6 | 25 | – |
| 9 | 4.47 | CC(C)(C)OC(=O)N1CC[C@H]2[C@H](C(=O)C1)[C@@H](c1ccccc1)CN2Cc1ccccc1 (racemic) | >5.5 | 99 | > 50 | >11.2 | 94 | 61 |
| 2 | 1.2 | OC1CCCC[C@H]2[C@H]1[C@@H](c1cccc(F)c1)CN2Cc1ccccc1 (mixture of isomers) | 18.4 | 99 | 36.9 | 30.8 | 99 | 28 |
| – | 23.8 | CCOC(=O)[C@@H]1C[C@@H]2C(=O)CCCC[C@@H]2N1S(=O)(=O)c1ccc(Cl)cc1 (racemic) | – | 60 | > 200 | 8.4 | 32 | – |
| 27.2 | 25.8 | CCOC(=O)[C@@H]1C[C@@H]2[C@@H](OC(C)=O)CCCC[C@@H]2N1S(=O)(=O)c1ccc(C)cc1 (racemic) | 7.3 | 73 | > 200 | 7.7 | 60 | – |
| 16.5 | 11.4 | O=C1CCCC[C@@H]2[C@H]1[C@@H](c1ccccc1)CN2S(=O)(=O)c1ccccc1 (racemic) | 12.1 | 88 | > 200 | 17.6 | 78 | 84 |
| 7.7 | 4.6 | O=C1CCCC[C@H]2[C@H]1[C@@H](c1ccccc1)CN2Cc1ccccc1 (racemic) | 17.3 | 96 | 134 | 29.2 | 71 | 85 |
| 14.9 | 14.3 | CCOC(=O)[C@@H]1C[C@@H]2C(=O)CCCC[C@@H]2N1C(=O)c1ccccc1 (racemic) | >13.4 | 95 | > 200 | >13.9 | 59 | – |
| 34.4 | 13 | CCOC(=O)[C@@H]1C[C@@H]2C(=O)CCCC[C@@H]2N1S(=O)(=O)c1ccc(C(C)(C)C)cc1 (racemic) | >5.8 | 94 | > 200 | >15.4 | 49 | – |
| 25.3 | 15.3 | CCOC(=O)[C@@H]1C[C@@H]2/C(=N/O)CCCC[C@@H]2N1S(=O)(=O)c1ccc(C)cc1 (racemic) | 7.9 | 66 | > 200 | 13.1 | 63 | – |
| – | 27.6 | CCOC(=O)[C@@H]1C[C@@H]2[C@@H](O)CCCC[C@@H]2N1S(=O)(=O)c1ccc(C)cc1 (racemic) | – | 77 | > 200 | 7.3 | 22 | – |
